Laboratory results taken from ChEMBL document CHEMBL3244404, “Effect of sulfur substitution for the noncarbonyl oxygen in hemicholinium-3 and acetyl-seco-hemicholinium-3. Synthesis, biological activity, and structure-toxicity relationships” (J Med Chem, 1977).

Key:
Conditions in all cases: in vivo
[1] = Toxicity in ip dosed CD-1 mouse assessed as mortality in presence of 0.2 mg/kg, ip neostigmine; type: organism-based; set-up: dose 0.2 mg/kg, route intraperitoneal
Mus musculus [2] = experiment: Toxicity in ip dosed CD-1 mouse assessed as clonic convulsions; type: organism-based
Method in brief: (§1)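 Compounds dissolved in normal saline (0.9% NaCl) and injected ip into mice. Signs were recorded as they appeared after dosing. Animals that died were autopsied immediately, with lungs and peritoneal cavity examined for excess fluid and heart and small intestine observed.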

Mus musculus [3] = experiment: Toxicity in ip dosed CD-1 mouse assessed as excess fluids in lungs and peritoneal cavity; type: organism-based; method in brief: as §1
Mus musculus [4] = experiment: Toxicity in ip dosed CD-1 mouse assessed as exophthalmos; type: organism-based; method in brief: as §1
Mus musculus [5] = experiment: Toxicity in ip dosed CD-1 mouse assessed as mild to moderate ataxia; type: organism-based; method in brief: as §1
Mus musculus [6] = experiment: Toxicity in ip dosed CD-1 mouse assessed as respiratory difficulties; type: organism-based; method in brief: as §1
Mus musculus [7] = experiment: Toxicity in ip dosed CD-1 mouse assessed as SLUD syndrome; type: organism-based; method in brief: as §1
Mus musculus [8] = experiment: Toxicity in ip dosed CD-1 mouse assessed as increase in peristalsis of the small intestine; type: organism-based; method in brief: as §1
[9] = Toxicity in ip dosed CD-1 mouse assessed as mortality in presence of 20 mg/kg, ip choline; type: organism-based; set-up: dose 20 mg/kg, route intraperitoneal
Mus musculus [10] = experiment: Toxicity in ip dosed CD-1 mouse assessed as loss of righting response; type: organism-based; method in brief: as §1
Mus musculus [11] = experiment: Toxicity in ip dosed CD-1 mouse assessed as cardiac contractions; type: organism-based; method in brief: as §1
Mus musculus [12] = experiment: Ratio of HC-3 LD50 to compound LD50 in CD-1 mouse; type: ADME, organism-based
Method in brief: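 Mice received the compounds ip, dissolved in normal saline (0.9% NaCl). Deaths were scored to derive the ip LD50 in mg/kg with 95% confidence limits. Each LD50 was also expressed as a ratio to that of HC-3. Signs were recorded in the animals that died, and immediate autopsy examined the heart, intestine, lungs and peritoneal cavity.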

| Structure (SMILES) | mortality [1] | Activity (Mus musculus [2]) | Activity (Mus musculus [3]) | Activity (Mus musculus [4]) | Activity (Mus musculus [5]) | Activity (Mus musculus [6]) | Activity (Mus musculus [7]) | Activity (Mus musculus [8]) | mortality [9] | Activity (Mus musculus [10]) | Activity (Mus musculus [11]) | Ratio (Mus musculus [12]) |
| --- | --- | --- | --- | --- | --- | --- | --- | --- | --- | --- | --- | --- |
| C[N+]1(C)CCOC(O)(c2ccc(-c3ccc(C4(O)C[N+](C)(C)CCO4)cc3)cc2)C1.[Br-].[Br-] (configuration not stated) | 90% | Toxic | Non-toxic | Toxic | Toxic | Toxic | Toxic | Toxic | 15% | Toxic | Non-toxic | – |
| C[N+](C)(CCS)CC(=O)c1ccc(-c2ccc(C(=O)C[N+](C)(C)CCS)cc2)cc1.[Br-].[Br-] | 70% | Toxic | Non-toxic | Toxic | Toxic | Toxic | Toxic | Toxic | 10% | Toxic | Non-toxic | 226 |
| CC(=O)SCC[N+](C)(C)CC(=O)c1ccc(-c2ccc(C(=O)C[N+](C)(C)CCSC(C)=O)cc2)cc1.[Br-].[Br-] | 30% | Toxic | Non-toxic | Toxic | Toxic | Toxic | Toxic | Toxic | 40% | Toxic | Non-toxic | 1 |
| CC(=O)OCC[N+](C)(C)CC(=O)c1ccc(-c2ccc(C(=O)C[N+](C)(C)CCOC(C)=O)cc2)cc1.[Br-].[Br-] | 80% | Toxic | Non-toxic | Toxic | Toxic | Toxic | Toxic | Toxic | 0% | Toxic | Non-toxic | 1 |
